The source of these data is ChEMBL document CHEMBL3580600, “Design, Synthesis, and Evaluation of 4- and 5-Substituted o-(Octanesulfonamido)benzoic Acids as Inhibitors of Glycerol-3-Phosphate Acyltransferase” (Medchemcomm, 2014).

The assay deals with T1, Glycerol-3-phosphate acyltransferase 1, mitochondrial (Mus musculus, UniProt Q61586).
T1 sequence (Q61586 whole entry): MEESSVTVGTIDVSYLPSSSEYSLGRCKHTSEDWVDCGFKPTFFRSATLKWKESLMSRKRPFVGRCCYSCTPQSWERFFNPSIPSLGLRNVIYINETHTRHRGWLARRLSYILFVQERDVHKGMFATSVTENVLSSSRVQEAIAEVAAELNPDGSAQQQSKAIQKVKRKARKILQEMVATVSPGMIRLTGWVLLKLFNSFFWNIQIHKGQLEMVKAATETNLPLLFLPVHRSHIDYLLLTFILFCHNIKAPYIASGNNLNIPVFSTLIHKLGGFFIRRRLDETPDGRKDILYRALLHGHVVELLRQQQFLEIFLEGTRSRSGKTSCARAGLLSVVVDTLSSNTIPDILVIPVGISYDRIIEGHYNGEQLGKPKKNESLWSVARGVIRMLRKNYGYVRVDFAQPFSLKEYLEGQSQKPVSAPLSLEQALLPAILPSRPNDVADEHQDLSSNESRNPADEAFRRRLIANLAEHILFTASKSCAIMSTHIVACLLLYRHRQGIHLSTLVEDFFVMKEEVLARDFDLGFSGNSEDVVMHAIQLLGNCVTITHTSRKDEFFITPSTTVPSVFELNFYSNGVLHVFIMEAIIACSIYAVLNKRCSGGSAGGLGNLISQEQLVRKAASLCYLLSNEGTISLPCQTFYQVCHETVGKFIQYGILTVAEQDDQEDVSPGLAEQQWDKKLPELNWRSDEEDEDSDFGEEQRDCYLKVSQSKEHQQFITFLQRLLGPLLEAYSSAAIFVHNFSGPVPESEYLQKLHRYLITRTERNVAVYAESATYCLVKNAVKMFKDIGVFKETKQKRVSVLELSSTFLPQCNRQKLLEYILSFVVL
In words: Inhibition of GPAT in BALB/c mouse mitochondria using 14C-labeled glycerol-3-phosphate and palmitoyl-CoA incubated for 10 mins by scintillation counting method. A digest of the protocol:
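Mitochondria isolated from freshly harvested BALB/c mouse liver by differential centrifugation (1000 × g, then 3500 × g, twice) and resuspended in HEPES pH 7.4 storage buffer. Reaction in 75 mM Tris/HCl pH 7.4, 4 mM MgCl₂, 2 mg/mL BSA, 14C-glycerol-3-phosphate (7.6 mCi/mmol), 50 μM palmitoyl-CoA. Inhibitor 0–40 μg/mL in DMSO. Triplicates. IC50 taken relative to DMSO vehicle control activity.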
For orientation: IC50 means the concentration at which inhibition is half-maximal. Read a low IC50 as greater potency. The molecule `CCCCCCCCS(=O)(=O)Nc1ccc(CCc2ccc(OC)cc2)cc1C(=O)O` had a concentration for half-maximal inhibition (IC50) of 26.3 µM.

On to `CCCCCCCCS(=O)(=O)Nc1ccc(CCc2ccccc2)cc1C(=O)O`, for which inhibition was half-maximal at 37.5 µM (IC50).

With `CCCCCCCCS(=O)(=O)Nc1cc(-c2ccccc2-c2ccccc2)ccc1C(=O)O`, inhibition was half-maximal at 17.1 µM (IC50).

`CCCCCCCCS(=O)(=O)Nc1cc(-c2ccc(O)cc2)ccc1C(=O)O` came in with an IC50 of 64.8 µM.

As for `CCCCCCCCS(=O)(=O)Nc1cc(/C=C/c2ccccc2)ccc1C(=O)O`, the half-maximal inhibitory concentration (IC50) worked out at 38 µM.

The molecule `CCCCCCCCS(=O)(=O)Nc1ccc(-c2cccc(F)c2)cc1C(=O)O` registered an IC50 of 37.6 µM.

`CCCCCCCCS(=O)(=O)Nc1cc(-c2ccccc2OC)ccc1C(=O)O` came in with an IC50 of 16.1 µM.

Take `CCCCCCCCS(=O)(=O)Nc1ccc(C(=O)c2ccccc2OC)cc1C(=O)O`: the IC50 worked out at 59.2 µM.

Molecule `CCCCCCCCS(=O)(=O)Nc1ccc(-c2ccc(Cl)cc2)cc1C(=O)O` yielded an IC50 of 9.2 µM.

`CCCCCCCCS(=O)(=O)Nc1ccc(C(=O)c2ccc(OC)cc2)cc1C(=O)O` showed an IC50 of 44.3 µM.

In the case of `CCCCCCCCS(=O)(=O)Nc1cc(-c2cccc(F)c2)ccc1C(=O)O`, half-maximal inhibition (IC50) required 32.6 µM.

Take `CCCCCCCCS(=O)(=O)Nc1ccc(C(=O)c2ccc(CCCC)cc2)cc1C(=O)O`: half-maximal inhibition (IC50) was put at 31.7 µM.

For `CCCCCCCCS(=O)(=O)Nc1ccc(-c2ccccc2-c2ccccc2)cc1C(=O)O`, the IC50 turned out to be 10.1 µM.

For the molecule `CCCCCCCCS(=O)(=O)Nc1cc(-c2ccccc2F)ccc1C(=O)O`, the IC50 came out at 47.2 µM.

The molecule `CCCCCCCCS(=O)(=O)Nc1ccc(-c2ccccc2F)cc1C(=O)O` showed a concentration for half-maximal inhibition (IC50) of 34.6 µM.

With `CCCCCCCCS(=O)(=O)Nc1cc(-c2ccccc2Cl)ccc1C(=O)O`, the IC50 was 26.9 µM.

On to `CCCCCCCCS(=O)(=O)Nc1cc(-c2ccc(CCCC)cc2)ccc1C(=O)O`, for which the midpoint of inhibition, the IC50, lay at 15.7 µM.

`CCCCCCCCS(=O)(=O)Nc1cc(-c2ccc(-c3ccccc3)cc2)ccc1C(=O)O` had an IC50 of 13.5 µM.

In turn, `CCCCCCCCS(=O)(=O)Nc1ccc(-c2ccc(O)cc2)cc1C(=O)O` displayed an IC50 of 47.3 µM.

`CCCCCCCCS(=O)(=O)Nc1ccc(-c2cccc(Cl)c2)cc1C(=O)O` gave a 50% inhibitory concentration (IC50) of 8.9 µM.

Consider `CCCCCCCCS(=O)(=O)Nc1ccc(/C=C/c2ccc(OC)cc2)cc1C(=O)O`, for which the half-inhibitory concentration (IC50) turned out to be 37.1 µM.

`CCCCCCCCS(=O)(=O)Nc1ccc(-c2ccccc2OC)cc1C(=O)O` had an IC50 of 27.6 µM.

As to `CCCCCCCCS(=O)(=O)Nc1cc(CCc2ccc(OC)cc2)ccc1C(=O)O`, half-maximal inhibition (IC50) required 43 µM.

Turning to `CCCCCCCCS(=O)(=O)Nc1ccc(-c2ccc(CCCC)cc2)cc1C(=O)O`, it took 9 µM to reach half-maximal inhibition (IC50).

In the case of `CCCCCCCCS(=O)(=O)Nc1ccc(/C=C/c2ccccc2)cc1C(=O)O`, half-maximal inhibition (IC50) was put at 16.3 µM.

Take `CCCCCCCCS(=O)(=O)Nc1cc(C(=O)c2ccc(-c3ccccc3)cc2)ccc1C(=O)O`: 8.5 µM corresponded to half-maximal inhibition (IC50).

As for `CCCCCCCCS(=O)(=O)Nc1cc(CCc2ccccc2)ccc1C(=O)O`, half-maximal inhibition (IC50) was put at 37.5 µM.

Regarding `CCCCCCCCS(=O)(=O)Nc1ccc(C(=O)c2ccc(-c3ccccc3)cc2)cc1C(=O)O`, the 50% inhibitory concentration (IC50) was 13 µM.

For the molecule `CCCCCCCCS(=O)(=O)Nc1cc(-c2cccc(Cl)c2)ccc1C(=O)O`, the IC50 came out at 13.8 µM.

In turn, `CCCCCCCCS(=O)(=O)Nc1cc(C(=O)c2ccc(CCCC)cc2)ccc1C(=O)O` displayed an IC50 of 15.8 µM.

As for `CCCCCCCCS(=O)(=O)Nc1cc(-c2ccc(OC)cc2)ccc1C(=O)O`, half-maximal inhibition (IC50) was put at 13.3 µM.

In the case of `CCCCCCCCS(=O)(=O)Nc1cc(-c2ccc(Cl)cc2)ccc1C(=O)O`, inhibition was half-maximal at 18.1 µM (IC50).

On to `CCCCCCCCS(=O)(=O)Nc1ccc(-c2ccc(-c3ccccc3)cc2)cc1C(=O)O`, for which the IC50 amounted to 29.1 µM.

Take `CCCCCCCCS(=O)(=O)Nc1ccc(-c2ccccc2O)cc1C(=O)O`: 61.7 µM corresponded to half-maximal inhibition (IC50).

Take `CCCCCCCCS(=O)(=O)Nc1cc(/C=C/c2ccc(OC)cc2)ccc1C(=O)O`: the 50% inhibitory concentration (IC50) came out at 38.7 µM.

As to `CCCCCCCCS(=O)(=O)Nc1ccc(-c2ccc(OC)cc2)cc1C(=O)O`, the half-maximal inhibitory concentration (IC50) was found to be 19.5 µM.
